Experimental data: ChEMBL document CHEMBL5375965, “Discovery of New Broad-Spectrum Anti-Infectives for Eukaryotic Pathogens Using Bioorganometallic Chemistry” (J Med Chem, 2023)
pIC50: −log10 of the molar value.

What was measured:
Brugia pahangi [1] = experiment: Antinematodal activity against Brugia pahangi assessed as inhibition of worm motility at day 1 by worminator analysis; type: functional; conditions: time 1 day
How it was run: (§1)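 Single adult female worm per well in RPMI-1640 (25 mM HEPES, 2.0 g/L NaHCO₃, 5% heat-inactivated FBS, 1X antibiotic/antimycotic), 4 replicate wells, 6 days at 37°C, 5% CO₂. Motility recorded 60 s per plate on days 0, 1, 2, 3 and 6 as pixels displaced/s. Inhibition = (1 − treated MMU/mean 1% DMSO control MMU) × 100, floored at zero. IC₅₀ from 3- and 6-point dilutions.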

Brugia pahangi [2] = experiment: Antinematodal activity against Brugia pahangi assessed as inhibition of worm motility at day 2 by worminator analysis; type: functional; conditions: time 2 day; how it was run: as §1
Brugia pahangi [3] = experiment: Antinematodal activity against Brugia pahangi assessed as inhibition of worm motility at day 3 by worminator analysis; type: functional; conditions: time 3 day; how it was run: as §1
Brugia pahangi [4] = experiment: Antinematodal activity against Brugia pahangi assessed as inhibition of worm motility at day 6 by worminator analysis; type: functional; conditions: time 6 day; how it was run: as §1
Trichuris muris [5] = experiment: Antinematodal activity against Trichuris muris assessed as inhibition of worm motility at day 1 by worminator analysis; type: functional
How it was run: as §1, with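 “Two” for “Single”, “worms” for “female worm”, “plate as pixels displaced/s” for “plate”, “6.” for “6 as pixels displaced/s.”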

Trichuris muris [6] = experiment: Antinematodal activity against Trichuris muris assessed as inhibition of worm motility at day 2 by worminator analysis; type: functional; conditions: time 2 day
How it was run: as §1, with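 “Two” for “Single”, “worms” for “female worm”, “plate as pixels displaced/s” for “plate”, “6.” for “6 as pixels displaced/s.”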

Trichuris muris [7] = experiment: Antinematodal activity against Trichuris muris assessed as inhibition of worm motility at day 5 by worminator analysis; type: functional; conditions: time 5 day
Trichuris muris [8] = experiment: Antinematodal activity against Trichuris muris assessed as inhibition of worm motility at day 6 by worminator analysis; type: functional; conditions: time 6 day
How it was run: as §1, with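 “Two” for “Single”, “worms” for “female worm”, “plate as pixels displaced/s” for “plate”, “6.” for “6 as pixels displaced/s.”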

Candida albicans [9] = experiment: Antifungal activity against Candida albicans CAAL28 infected in BALB/c mouse candidiasis model administered once daily for 3 days; type: functional, organism-based; conditions: CAAL28, 72 h
Candida albicans [10] = experiment: Antifungal activity against Candida albicans CAAL28 infected in BALB/c mouse candidiasis model assessed as animal survival pre-infected for 1 hr followed by compound addition at 10 mg/kg administered once daily for 3 days and measured on day 4 (reference value: 25%); type: functional; conditions: time 4 day
Brugia pahangi [11] = experiment: Antinematodal activity against Brugia pahangi assessed as inhibition of worm motility measured immediately by worminator analysis; type: functional; how it was run: as §1
Trichuris muris [12] = experiment: Antinematodal activity against Trichuris muris assessed as inhibition of worm motility measured immediately by worminator analysis; type: functional
How it was run: as §1, with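 “Two” for “Single”, “worms” for “female worm”, “plate as pixels displaced/s” for “plate”, “6.” for “6 as pixels displaced/s.”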

OC(Cn1cncn1)(Cn1cncn1)c1ccc(F)cc1F [FLUCONAZOLE]
inhibition (INH) (Brugia pahangi [1]): 15%
inhibition (INH) (Brugia pahangi [2]): 7%
inhibition (INH) (Brugia pahangi [3]): 11%
inhibition (INH) (Brugia pahangi [4]): 4%
inhibition (INH) (Trichuris muris [5]): 6%
inhibition (INH) (Trichuris muris [6]): 21%
inhibition (INH) (Trichuris muris [7]): 20%
inhibition (INH) (Trichuris muris [8]): 13%
pIC50 (Candida albicans [9]): < 4.00
Activity (Candida albicans [10]): >50%
inhibition (INH) (Brugia pahangi [11]): 10%
inhibition (INH) (Trichuris muris [12]): 6%
